Source: ChEMBL document CHEMBL4732112, “Synthesis and in vitro evaluation of novel spiroketopyrazoles as acetyl-CoA carboxylase inhibitors and potential antitumor agents” (Eur J Med Chem, 2021)

Experiments:
Acetyl-CoA carboxylase 1 = Acetyl-CoA carboxylase 1 (Homo sapiens, UniProt Q13085); assay: Inhibition of recombinant human C-terminal His-tagged ACC1 (1 to 2383 residues) expressed in baculovirus infected Sf9 insect cells preincubated for 15 mins followed by substrate addition and measured after 60 mins by ADP-glo luminescence assay
Procedure, shortened: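 Recombinant ACC1 in assay buffer preincubated with inhibitor in DMSO for 15 min at room temperature. Reaction started with substrate mixture and run 60 min at room temperature. Stopped with ADP-Glo reagent for 40 min, then detection reagent for 40 min to convert ADP to ATP, read by luminescence. Mean of two independent experiments.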

A549 = assay: Antiproliferative activity against human A549 cells assessed as cell growth inhibition at 10 uM after 72 hrs by MTT assay relative to control; type: functional; conditions: read-out: GI
Procedure, shortened: (§1)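 Cells were DMEM/10% FBS cultures at 37 °C, 5% CO2, seeded at 3×10^3 per well and exposed for 72 h after 24 h attachment. Read-out was MTT with formazan in DMSO and absorbance at 550 nm, expressed as inhibition rate versus control.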

MDA-MB-231 [1] = assay: Antiproliferative activity against human MDA-MB-231 cells assessed as cell growth inhibition at 10 uM after 72 hrs by MTT assay relative to control; type: functional; conditions: read-out: GI; procedure, shortened: as §1
MDA-MB-231 [2] = assay: Antiproliferative activity against human MDA-MB-231 cells assessed as cell growth inhibition after 72 hrs by MTT assay; type: functional, cell-based; conditions: MDA-MB-231, 72 h
Procedure, shortened: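 HepG2, A549 or MDA-MB-231 cells grown in DMEM with 10% FBS and penicillin/streptomycin at 37 °C, 5% CO2. Seeded at 3×10^3 per well, left 24 h, then exposed to a range of concentrations for 72 h. MTT added for 4 h, formazan dissolved in DMSO, absorbance read at 550 nm. Mean ± SD, n=3.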

[3] = Cytotoxicity against HUVEC assessed as cell viability at 100 uM after 72 hrs by MTT assay relative to control; type: cell-based; conditions: human, HUVEC cells, read-out: Activity
Procedure, shortened: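 HUVEC kept in RPMI 1640 with 10% FBS at 37 °C, 5% CO2. Seeded at 3×10^3 per well and treated at 100 µM for 72 h after 24 h attachment. Viability by MTT with absorbance at 550 nm, as percent of control. Mean ± SD, n=3.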

HepG2 [4] = assay: Antiproliferative activity against human HepG2 cells assessed as cell viability at 0.5 uM measured after 5 days by MTT assay relative to control; type: functional; conditions: HepG2, 120 h, time 5 day, read-out: Activity
Procedure, shortened: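 HepG2 treated with 0.5 μM plus 0, 10 or 25 μM palmitate for 1, 3 and 5 days. Palmitate was complexed with 5% fatty-acid-free BSA from a 5 mM solution, then diluted in serum-free DMEM to final concentration. Viability (% control) by MTT. Mean ± SD, n=3.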

HepG2 [5] = assay: Cell cycle arrest in human HepG2 cells assessed as accumulation at G0/G1 phase measured after 48 hrs by propidium iodide staining based flow cytometry; type: functional; conditions: dose 1-10 µM
HepG2 [6] = assay: Cell cycle arrest in human HepG2 cells assessed as accumulation at S phase at 1 uM measured after 48 hrs by propidium iodide staining based flow cytometry (reference value: 30.18%); type: functional
HepG2 [7] = assay: Cell cycle arrest in human HepG2 cells assessed as accumulation at S phase at 5 uM measured after 48 hrs by propidium iodide staining based flow cytometry (reference value: 30.18%); type: functional
HepG2 [8] = assay: Cell cycle arrest in human HepG2 cells assessed as accumulation at G2/M phase at 5 uM measured after 48 hrs by propidium iodide staining based flow cytometry (reference value: 13.58%); type: functional
HepG2 [9] = assay: Cell cycle arrest in human HepG2 cells assessed as accumulation at G0/G1 phase at 10 uM measured after 48 hrs by propidium iodide staining based flow cytometry (reference value: 56.24%); type: functional
HepG2 [10] = assay: Cell cycle arrest in human HepG2 cells assessed as accumulation at G2/M phase at 10 uM measured after 48 hrs by propidium iodide staining based flow cytometry (reference value: 13.58%); type: functional
HepG2 [11] = assay: Cell cycle arrest in human HepG2 cells assessed as reduction in cyclin D1 expression measured after 48 hrs by Western blot analysis; type: functional, cell-based; conditions: dose 1-10 µM
Procedure, shortened: (§2)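 HepG2 cells treated for 48 h and lysed. Lysates cleared at 12000 rpm for 15 min and protein measured by BCA. Run on SDS-PAGE, transferred to PVDF, blocked in 5% BSA, primary antibody at 4 °C overnight, then DyLight 800 secondary. Infrared imaging and densitometry against β-actin. Mean ± SD, n=3.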

HepG2 [12] = assay: Cell cycle arrest in human HepG2 cells assessed as reduction in CDK4 expression measured after 48 hrs by Western blot analysis; type: functional, cell-based; conditions: dose 1-10 µM; procedure, shortened: as §2
HepG2 [13] = assay: Induction of apoptosis in human HepG2 cells assessed as increase in late apoptotic cells measured after 48 hrs by Annexin V-FITC/propidium iodide staining based flow cytometry; type: functional, cell-based; conditions: dose 1-10 µM
Procedure, shortened: (§3)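 HepG2 cells incubated with the stated concentrations for 48 h, harvested, and stained with Annexin V-FITC and propidium iodide protected from light. Viable, early apoptotic, late apoptotic and necrotic fractions quantified by flow cytometry. Mean ± SD, n=3.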

HepG2 [14] = assay: Induction of apoptosis in human HepG2 cells assessed as late apoptotic cells at 1 uM measured after 48 hrs by Annexin V-FITC/propidium iodide staining based flow cytometry (reference value: 0.19%); type: functional; procedure, shortened: as §3
HepG2 [15] = assay: Induction of apoptosis in human HepG2 cells assessed as early apoptotic cells at 5 uM measured after 48 hrs by Annexin V-FITC/propidium iodide staining based flow cytometry (reference value: 4.03%); type: functional; procedure, shortened: as §3
HepG2 [16] = assay: Induction of apoptosis in human HepG2 cells assessed as late apoptotic cells at 5 uM measured after 48 hrs by Annexin V-FITC/propidium iodide staining based flow cytometry (reference value: 0.19%); type: functional; procedure, shortened: as §3
HepG2 [17] = assay: Induction of apoptosis in human HepG2 cells assessed as viable cells at 10 uM measured after 48 hrs by Annexin V-FITC/propidium iodide staining based flow cytometry (reference value: 95.6%); type: functional; conditions: read-out: Activity; procedure, shortened: as §3
HepG2 [18] = assay: Induction of apoptosis in human HepG2 cells assessed as late apoptotic cells at 10 uM measured after 48 hrs by Annexin V-FITC/propidium iodide staining based flow cytometry (reference value: 0.19%); type: functional; procedure, shortened: as §3
HepG2 [19] = assay: Antiproliferative activity against human HepG2 cells assessed as combination index at 1.4 uM measured after 72 hrs in presence of 2.8 uM doxorubicin by MTT assay; type: functional
HepG2 [20] = assay: Antiproliferative activity against human HepG2 cells assessed as combination index at 0.7 uM measured after 72 hrs in presence of 1.4 uM doxorubicin by MTT assay; type: functional
HepG2 [21] = assay: Antiproliferative activity against human HepG2 cells assessed as combination index at 0.35 uM measured after 72 hrs in presence of 0.7 uM doxorubicin by MTT assay; type: functional
HepG2 [22] = assay: Antiproliferative activity against human HepG2 cells assessed as combination index at 0.0875 uM measured after 72 hrs in presence of 0.175 uM doxorubicin by MTT assay; type: functional

Question: What does the source list for `CC(C)(C)n1cc2c(n1)C(=O)CC1(CCN(C(=O)c3cc(-c4ccncc4)nc4ccccc34)CC1)O2`?
Answer: IC50 (Acetyl-CoA carboxylase 1): 0.0113 µM; inhibition of growth at 10 µM (A549): 79.3%; inhibition of growth at 10 µM (MDA-MB-231 [1]): 72.2%; IC50 (MDA-MB-231 [2]): 1.65 µM; viability at 72 h, 100 µM [3]: 95.2%; viability at 0.5 µM (HepG2 [4]): 33.1%; Activity (HepG2 [5]): Dose-dependent effect; Activity (HepG2 [6]): 21.46%; Activity (HepG2 [7]): 14.71%; Activity (HepG2 [8]): 6.46%; Activity (HepG2 [9]): 88.61%; Activity (HepG2 [10]): 4.9%; Activity (HepG2 [11]): Dose-dependent effect; Activity (HepG2 [12]): Dose-dependent effect; Activity (HepG2 [13]): Dose-dependent effect; Activity (HepG2 [14]): 12.7%; Activity (HepG2 [15]): 18.9%; Activity (HepG2 [16]): 32.6%; viability at 10 µM (HepG2 [17]): 12.2%; Activity (HepG2 [18]): 45.5%; CI (HepG2 [19]): 0.366; CI (HepG2 [20]): 0.599; CI (HepG2 [21]): 0.816; CI (HepG2 [22]): 0.713
